Key:
[1] = molecular target: Mitogen-activated protein kinase kinase kinase 7 (Homo sapiens, UniProt O43318); assay: Inhibition of TAK1 in human HeLa cells lysate pre incubated for 15 mins followed by ATP acyl phosphate probe addition and measured after 10 mins by LC-MS/MS analysis; type: subcellular
[2] = Inhibition of PCTAIRE2/ICK in human HeLa cells lysate at 50 uM pre incubated for 15 mins followed by ADP acyl phosphate probe addition and measured after 10 mins by LC-MS/MS analysis relative to control; details: 25 min, condition cancer
[3] = molecular target: Serine/threonine-protein kinase 24 (Homo sapiens, UniProt Q9Y6E0); assay: Inhibition of MST3 in human HeLa cells lysate pre incubated for 15 mins followed by ADP acyl phosphate probe addition and measured after 10 mins by LC-MS/MS analysis; type: subcellular
[4] = Inhibition of PKD1/2 in human HeLa cells lysate at 2 uM pre incubated for 15 mins followed by ATP acyl phosphate probe addition and measured after 10 mins by LC-MS/MS analysis relative to control; details: 25 min, condition cancer
[5] = Plasma concentration in Sprague-Dawley rat at 2 mg/kg, po measured after 30 mins by LC-MS/MS analysis; type: ADME, organism-based
[6] = molecular target: STE20-like serine/threonine-protein kinase (Homo sapiens, UniProt Q9H2G2); assay: Inhibition of SLK in human HeLa cells lysate at 2 uM pre incubated for 15 mins followed by ADP acyl phosphate probe addition and measured after 10 mins by LC-MS/MS analysis relative to control; type: subcellular; details: time 25.0 min
[7] = Inhibition of MAP3K2/MAP3K3 in human HeLa cells lysate at 50 uM pre incubated for 15 mins followed by ADP acyl phosphate probe addition and measured after 10 mins by LC-MS/MS analysis relative to control; details: 25 min, condition cancer
[8] = molecular target: T1, Serine/threonine-protein kinase 3 (Homo sapiens) (UniProt Q13188); assay: Inhibition of MST2 in human HeLa cells lysate at 10 uM pre incubated for 15 mins followed by ADP acyl phosphate probe addition and measured after 10 mins by LC-MS/MS analysis relative to control; type: subcellular; details: time 25.0 min
T1 sequence (whole entry): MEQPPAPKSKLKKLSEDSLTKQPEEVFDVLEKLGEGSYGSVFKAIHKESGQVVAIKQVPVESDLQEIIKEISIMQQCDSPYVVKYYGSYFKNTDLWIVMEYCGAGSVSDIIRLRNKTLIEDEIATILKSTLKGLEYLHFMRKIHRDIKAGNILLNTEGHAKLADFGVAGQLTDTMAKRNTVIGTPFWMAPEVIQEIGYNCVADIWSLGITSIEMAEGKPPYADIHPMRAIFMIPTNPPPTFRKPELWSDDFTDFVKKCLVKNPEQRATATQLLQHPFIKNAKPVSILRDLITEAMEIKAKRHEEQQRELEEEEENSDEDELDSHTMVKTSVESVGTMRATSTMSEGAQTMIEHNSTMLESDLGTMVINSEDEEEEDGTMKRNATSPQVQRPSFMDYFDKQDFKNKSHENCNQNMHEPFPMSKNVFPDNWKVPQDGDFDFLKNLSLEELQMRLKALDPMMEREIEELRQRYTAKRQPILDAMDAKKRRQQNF

[9] = molecular target: MAP/microtubule affinity-regulating kinase 3 (Homo sapiens, UniProt P27448); assay: Inhibition of MARK3 in human HeLa cells lysate at 50 uM pre incubated for 15 mins followed by ADP acyl phosphate probe addition and measured after 10 mins by LC-MS/MS analysis relative to control; type: subcellular; details: time 25.0 min
[10] = molecular target: Ephrin type-B receptor 4 (Homo sapiens) (UniProt P54760); assay: Inhibition of EphB4 in human HeLa cells lysate at 10 uM pre incubated for 15 mins followed by ATP acyl phosphate probe addition and measured after 10 mins by LC-MS/MS analysis relative to control; type: subcellular; details: time 25.0 min
[11] = molecular target: Ribosomal protein S6 kinase alpha-5 (Homo sapiens, UniProt O75582); assay: Inhibition of MSK1 domain 1 in human HeLa cells lysate at 50 uM pre incubated for 15 mins followed by ADP acyl phosphate probe addition and measured after 10 mins by LC-MS/MS analysis relative to control; type: subcellular; details: time 25.0 min
AMPK alpha1/alpha2 = AMPK alpha1/alpha2 (Homo sapiens, UniProt P54646+Q13131); assay: Inhibition of AMPKalpha1/2 in human HeLa cells lysate pre incubated for 15 mins followed by ADP acyl phosphate probe addition and measured after 10 mins by LC-MS/MS analysis; type: subcellular
Method in brief: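 HeLa cell lysates (5 mg/mL total protein) were preincubated with inhibitor at 0, 0.8, 2, 10 or 50 μM for 15 min. ATP or ADP acylphosphate probe was then added (5 μM final) for 10 min, and reactions were stopped with urea. Up to four fragment ions per kinase probe-peptide were quantified by targeted MS. % inhibition was taken relative to untreated lysate. Run in duplicate.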

[12] = molecular target: Interferon-induced, double-stranded RNA-activated protein kinase (Homo sapiens, UniProt P19525); assay: Inhibition of PKR in human HeLa cells lysate at 2 uM pre incubated for 15 mins followed by ADP acyl phosphate probe addition and measured after 10 mins by LC-MS/MS analysis relative to control; type: subcellular; details: time 25.0 min
[13] = molecular target: T2, Phosphatidylinositol 5-phosphate 4-kinase type-2 alpha (Homo sapiens, UniProt P48426); assay: Inhibition of PIP5K2A LIP1 labeling site in human HeLa cells lysate pre incubated for 15 mins followed by ATP acyl phosphate probe addition and measured after 10 mins by LC-MS/MS analysis; type: subcellular
T2 sequence (P48426 whole entry): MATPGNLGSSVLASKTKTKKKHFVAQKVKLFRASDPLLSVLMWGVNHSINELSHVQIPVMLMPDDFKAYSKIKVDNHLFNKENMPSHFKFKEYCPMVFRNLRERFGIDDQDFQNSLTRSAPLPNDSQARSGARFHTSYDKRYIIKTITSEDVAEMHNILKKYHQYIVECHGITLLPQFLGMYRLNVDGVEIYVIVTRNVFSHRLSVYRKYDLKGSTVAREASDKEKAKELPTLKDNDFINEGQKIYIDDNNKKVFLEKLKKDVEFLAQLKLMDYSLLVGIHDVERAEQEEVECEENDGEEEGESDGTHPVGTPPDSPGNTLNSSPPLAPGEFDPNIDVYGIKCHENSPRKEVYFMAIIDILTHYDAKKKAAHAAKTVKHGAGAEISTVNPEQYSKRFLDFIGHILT

Focal adhesion kinase 1 = Focal adhesion kinase 1 (Homo sapiens, UniProt Q05397); assay: Inhibition of FAK in human HeLa cells lysate at 50 uM pre incubated for 15 mins followed by ADP acyl phosphate probe addition and measured after 10 mins by LC-MS/MS analysis relative to control; type: subcellular; details: time 25.0 min
Sequence of Focal adhesion kinase 1 (Q05397 2-1052 limits assumed): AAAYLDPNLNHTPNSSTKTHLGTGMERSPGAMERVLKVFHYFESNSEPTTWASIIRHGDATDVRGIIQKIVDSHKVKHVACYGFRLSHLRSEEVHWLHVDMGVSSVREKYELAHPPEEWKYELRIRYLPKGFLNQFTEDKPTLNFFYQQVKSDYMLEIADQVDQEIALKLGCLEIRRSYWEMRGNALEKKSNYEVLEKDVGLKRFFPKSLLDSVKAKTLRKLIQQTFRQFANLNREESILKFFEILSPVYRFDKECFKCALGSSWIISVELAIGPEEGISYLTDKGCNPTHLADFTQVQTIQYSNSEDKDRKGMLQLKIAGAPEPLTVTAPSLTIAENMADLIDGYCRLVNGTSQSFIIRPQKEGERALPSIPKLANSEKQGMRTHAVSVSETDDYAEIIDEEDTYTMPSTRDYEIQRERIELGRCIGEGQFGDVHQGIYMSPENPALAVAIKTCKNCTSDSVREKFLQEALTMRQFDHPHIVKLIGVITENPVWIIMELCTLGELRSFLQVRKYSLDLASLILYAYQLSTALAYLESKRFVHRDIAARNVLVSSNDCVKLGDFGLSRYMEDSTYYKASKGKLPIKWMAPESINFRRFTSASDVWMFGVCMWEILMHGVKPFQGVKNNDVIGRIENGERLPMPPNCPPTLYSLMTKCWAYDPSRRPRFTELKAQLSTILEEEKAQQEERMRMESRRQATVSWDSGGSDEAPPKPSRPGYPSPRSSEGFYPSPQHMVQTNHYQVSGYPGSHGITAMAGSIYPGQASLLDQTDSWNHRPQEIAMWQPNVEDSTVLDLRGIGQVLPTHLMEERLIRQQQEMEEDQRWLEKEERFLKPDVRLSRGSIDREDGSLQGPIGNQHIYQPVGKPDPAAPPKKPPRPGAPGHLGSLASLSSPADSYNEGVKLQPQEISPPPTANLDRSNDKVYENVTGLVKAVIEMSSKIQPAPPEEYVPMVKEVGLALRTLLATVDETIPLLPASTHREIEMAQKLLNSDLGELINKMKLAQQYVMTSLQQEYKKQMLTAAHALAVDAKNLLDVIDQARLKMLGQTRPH

Sequence of STE20-like serine/threonine-protein kinase (Q9H2G2 whole entry, looked up): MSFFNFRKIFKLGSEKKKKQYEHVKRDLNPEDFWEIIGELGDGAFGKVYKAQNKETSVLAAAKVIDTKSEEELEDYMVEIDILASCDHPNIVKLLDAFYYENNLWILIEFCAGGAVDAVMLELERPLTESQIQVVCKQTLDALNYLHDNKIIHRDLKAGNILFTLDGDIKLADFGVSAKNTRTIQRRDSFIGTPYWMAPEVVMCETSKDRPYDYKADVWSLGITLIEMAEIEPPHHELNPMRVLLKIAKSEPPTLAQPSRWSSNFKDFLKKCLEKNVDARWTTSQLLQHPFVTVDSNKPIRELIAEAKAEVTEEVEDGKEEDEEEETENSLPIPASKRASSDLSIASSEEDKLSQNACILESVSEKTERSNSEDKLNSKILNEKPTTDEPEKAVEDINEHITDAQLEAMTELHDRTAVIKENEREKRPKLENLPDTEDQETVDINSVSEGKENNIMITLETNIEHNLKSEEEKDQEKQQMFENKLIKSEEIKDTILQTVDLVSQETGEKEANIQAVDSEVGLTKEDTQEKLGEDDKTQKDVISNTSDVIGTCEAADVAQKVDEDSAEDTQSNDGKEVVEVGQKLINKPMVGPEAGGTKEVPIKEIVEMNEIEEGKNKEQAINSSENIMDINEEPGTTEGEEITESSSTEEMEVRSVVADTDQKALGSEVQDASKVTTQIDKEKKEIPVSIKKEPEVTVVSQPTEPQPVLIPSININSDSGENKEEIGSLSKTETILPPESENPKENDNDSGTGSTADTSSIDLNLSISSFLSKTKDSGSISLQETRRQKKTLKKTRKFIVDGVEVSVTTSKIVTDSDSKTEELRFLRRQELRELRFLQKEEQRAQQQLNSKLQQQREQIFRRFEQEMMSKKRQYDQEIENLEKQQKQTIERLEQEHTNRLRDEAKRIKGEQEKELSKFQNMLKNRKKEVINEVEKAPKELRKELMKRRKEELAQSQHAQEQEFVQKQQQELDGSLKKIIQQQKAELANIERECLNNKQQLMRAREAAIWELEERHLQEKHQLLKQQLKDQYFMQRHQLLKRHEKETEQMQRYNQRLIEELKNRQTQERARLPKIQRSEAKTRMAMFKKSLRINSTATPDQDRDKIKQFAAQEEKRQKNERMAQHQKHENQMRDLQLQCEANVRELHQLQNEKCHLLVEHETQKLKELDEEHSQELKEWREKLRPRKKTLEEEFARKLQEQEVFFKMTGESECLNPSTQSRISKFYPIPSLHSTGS
Sequence of MAP/microtubule affinity-regulating kinase 3 (P27448 whole entry, looked up): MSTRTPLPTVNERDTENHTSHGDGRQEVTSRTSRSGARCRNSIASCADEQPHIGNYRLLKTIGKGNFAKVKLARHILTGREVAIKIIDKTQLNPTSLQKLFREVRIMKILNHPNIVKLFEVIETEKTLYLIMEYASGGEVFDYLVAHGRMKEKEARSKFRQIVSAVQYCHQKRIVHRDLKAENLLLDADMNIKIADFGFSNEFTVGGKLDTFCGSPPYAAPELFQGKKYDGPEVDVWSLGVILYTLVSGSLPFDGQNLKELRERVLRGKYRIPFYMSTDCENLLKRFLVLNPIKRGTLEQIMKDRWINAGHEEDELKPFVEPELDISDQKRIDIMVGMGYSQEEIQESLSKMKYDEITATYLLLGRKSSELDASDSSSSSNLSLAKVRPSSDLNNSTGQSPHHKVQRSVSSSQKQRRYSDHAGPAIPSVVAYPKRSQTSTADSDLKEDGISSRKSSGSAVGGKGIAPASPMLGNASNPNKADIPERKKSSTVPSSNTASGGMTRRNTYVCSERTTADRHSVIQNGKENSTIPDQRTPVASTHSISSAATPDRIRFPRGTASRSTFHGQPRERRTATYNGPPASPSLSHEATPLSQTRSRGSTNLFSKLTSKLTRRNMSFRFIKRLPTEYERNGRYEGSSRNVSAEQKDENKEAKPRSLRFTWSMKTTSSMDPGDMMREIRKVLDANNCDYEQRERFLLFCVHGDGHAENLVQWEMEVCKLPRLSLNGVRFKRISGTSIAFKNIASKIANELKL
Sequence of Serine/threonine-protein kinase 24 (Q9Y6E0 whole entry): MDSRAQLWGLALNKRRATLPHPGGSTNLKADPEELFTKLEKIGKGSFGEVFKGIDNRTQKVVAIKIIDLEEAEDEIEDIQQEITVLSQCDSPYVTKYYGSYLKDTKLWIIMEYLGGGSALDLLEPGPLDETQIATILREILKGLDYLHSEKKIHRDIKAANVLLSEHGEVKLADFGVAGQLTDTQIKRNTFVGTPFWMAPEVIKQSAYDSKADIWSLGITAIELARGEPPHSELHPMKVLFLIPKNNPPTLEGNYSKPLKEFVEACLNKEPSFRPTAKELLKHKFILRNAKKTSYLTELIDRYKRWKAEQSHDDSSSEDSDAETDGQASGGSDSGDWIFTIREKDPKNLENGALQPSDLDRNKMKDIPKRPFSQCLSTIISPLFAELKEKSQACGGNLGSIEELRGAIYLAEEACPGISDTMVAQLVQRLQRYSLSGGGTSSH
Sequence of Mitogen-activated protein kinase kinase kinase 7 (O43318 whole entry): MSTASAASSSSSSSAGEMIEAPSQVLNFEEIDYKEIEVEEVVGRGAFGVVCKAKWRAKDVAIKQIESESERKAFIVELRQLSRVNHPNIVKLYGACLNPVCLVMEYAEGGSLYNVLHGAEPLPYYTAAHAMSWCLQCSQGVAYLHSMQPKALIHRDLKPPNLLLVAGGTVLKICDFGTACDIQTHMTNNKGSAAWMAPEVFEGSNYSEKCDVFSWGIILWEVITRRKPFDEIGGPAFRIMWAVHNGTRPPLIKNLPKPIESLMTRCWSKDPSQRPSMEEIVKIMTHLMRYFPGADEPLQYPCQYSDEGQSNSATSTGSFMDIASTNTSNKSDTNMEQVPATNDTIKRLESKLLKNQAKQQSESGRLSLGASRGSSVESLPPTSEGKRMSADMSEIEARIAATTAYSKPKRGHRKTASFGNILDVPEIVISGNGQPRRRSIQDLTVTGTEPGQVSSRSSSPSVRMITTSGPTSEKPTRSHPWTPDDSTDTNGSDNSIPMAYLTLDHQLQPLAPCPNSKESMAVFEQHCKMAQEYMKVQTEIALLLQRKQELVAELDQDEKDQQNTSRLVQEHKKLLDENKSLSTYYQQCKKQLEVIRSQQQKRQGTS
Sequence of Ribosomal protein S6 kinase alpha-5 (O75582 whole entry, looked up, the tested form may be a part): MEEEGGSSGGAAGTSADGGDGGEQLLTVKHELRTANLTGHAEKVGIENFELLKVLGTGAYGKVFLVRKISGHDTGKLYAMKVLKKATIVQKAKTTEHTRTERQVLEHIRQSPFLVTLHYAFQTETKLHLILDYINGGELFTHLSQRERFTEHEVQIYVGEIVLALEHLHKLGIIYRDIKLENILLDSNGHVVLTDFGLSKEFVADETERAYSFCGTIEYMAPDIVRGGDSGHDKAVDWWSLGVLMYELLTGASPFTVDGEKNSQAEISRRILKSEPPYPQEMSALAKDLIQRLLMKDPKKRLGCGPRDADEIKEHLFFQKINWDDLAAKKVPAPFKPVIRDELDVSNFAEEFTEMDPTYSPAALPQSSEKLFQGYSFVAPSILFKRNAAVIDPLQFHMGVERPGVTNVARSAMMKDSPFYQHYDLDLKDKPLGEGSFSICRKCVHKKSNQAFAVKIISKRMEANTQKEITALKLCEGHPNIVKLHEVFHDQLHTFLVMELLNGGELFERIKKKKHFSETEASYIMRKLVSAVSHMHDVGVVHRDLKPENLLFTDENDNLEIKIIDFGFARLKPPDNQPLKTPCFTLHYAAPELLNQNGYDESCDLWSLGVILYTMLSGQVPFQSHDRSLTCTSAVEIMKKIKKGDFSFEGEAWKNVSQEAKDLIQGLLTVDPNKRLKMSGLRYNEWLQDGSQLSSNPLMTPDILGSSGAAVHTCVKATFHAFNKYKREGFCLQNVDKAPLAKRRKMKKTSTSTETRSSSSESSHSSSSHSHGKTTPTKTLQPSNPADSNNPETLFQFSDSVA

Question: Which results are given for `CCOc1cc(N2CCC(O)CC2)ccc1Nc1ncc2c(n1)N(C)c1ccccc1C(=O)N2C`?
Answer: IC50 [1]: > 50 µM; inhibition at 50 µM [2]: 4.1%; IC50 [3]: > 50 µM; inhibition at 2 µM [4]: 27.1%; concentration at 0.5 h [5]: ~500 nM; inhibition [6]: 13.3%; inhibition at 50 µM [7]: -14.5%; inhibition [8]: 23.5%; inhibition [9]: -3.3%; inhibition [10]: -7.1%; inhibition [11]: 6.4%; IC50 (AMPK alpha1/alpha2): > 50 µM; inhibition [12]: 8.4%; IC50 [13]: > 50 µM; inhibition (Focal adhesion kinase 1): 58.1%

Source: ChEMBL document CHEMBL5661979, “Pharmacological inhibition of BMK1 suppresses tumor growth through promyelocytic leukemia protein” (Cancer Cell, 2010)
